Results on 17 molecules are retold here after ChEMBL document CHEMBL3860041, “Synthesis, biological evaluation and molecular modeling study of some new methoxylated 2-benzylthio-quinazoline-4(3H)-ones as nonclassical antifolates” (Bioorg Med Chem Lett, 2016).

One test concerns the target T1, Dihydrofolate reductase (Bos taurus, UniProt P00376).
T1 sequence (P00376 whole entry): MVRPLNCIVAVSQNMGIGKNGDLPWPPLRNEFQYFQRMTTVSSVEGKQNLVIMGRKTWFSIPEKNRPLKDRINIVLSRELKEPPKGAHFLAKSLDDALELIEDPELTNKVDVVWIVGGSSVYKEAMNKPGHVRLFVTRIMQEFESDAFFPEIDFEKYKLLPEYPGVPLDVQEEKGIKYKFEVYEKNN
Briefly: Inhibition of bovine liver DHFR preincubated for 2 mins followed by addition of FH2 as substrate and NADPH.

Test [1] can be described thus: Growth inhibition of human CNS cancer cells after 48 hrs by SRB assay. The following applies: Cancer cell lines. Format: functional. The method, boiled down:
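Five-log dose range against NCI tumor cell lines, monitoring GI50, TGI and LC50 for each cell line; MG-MID values derived across the panel; 5-fluorouracil positive control.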

Test [2] can be described thus: Growth inhibition of human leukemia cells after 48 hrs by SRB assay. The class given is functional. The following applies: Leukemia cell. In outline:
(§1)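 Follow-up NCI panel testing over a 5-log dose range for each cell line. GI50, TGI and LC50 were monitored, with 5-fluorouracil run as the positive control. Values are grouped by tumour subpanel.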

Test [3] can be described thus: Growth inhibition of human non-small cell lung cancer cells after 48 hrs by SRB assay. Format: functional. The following applies: Cancer cell lines. The method, boiled down:
as §1

Test [4] is described as follows: Growth inhibition of human colon cancer cells after 48 hrs by SRB assay. The class given is functional. The following applies: Cancer cell lines. In outline:
as §1

Test [5] in a line: Growth inhibition of human melanoma cells after 48 hrs by SRB assay. The class given is functional. As to conditions: Melanoma cell. In outline: as §1
On the technique in general: The SRB assay estimates cell density from bound dye.

A short description of test [6]: Growth inhibition of human ovarian cancer cells after 48 hrs by SRB assay. Format: functional. As to conditions: Cancer cell lines. The method, boiled down: as §1
The nature of test [7]: Growth inhibition of human renal cancer cells after 48 hrs by SRB assay. The following applies: Cancer cell lines. The class given is functional. The method, boiled down: as §1
Test [8] in a line: Growth inhibition of human prostate cancer cells after 48 hrs by SRB assay. The class given is functional. As to conditions: Cancer cell lines. The method, boiled down: as §1
The nature of test [9]: Growth inhibition of human breast cancer cells after 48 hrs by SRB assay. The class given is functional. The following applies: Cancer cell lines. The method, boiled down: as §1
Test [10] relates to Staphylococcus aureus. The test can be described thus: Antimicrobial activity against Staphylococcus aureus IFO 3060 at 200 ug/disc measured after 24 hrs by agar disc-diffusion method. Format: functional. As to conditions: IFO 3060, 24 h, read-out: DIZ.
The test system of test [11] is Bacillus subtilis. The test can be described thus: Antimicrobial activity against Bacillus subtilis IFO 3007 at 200 ug/disc measured after 24 hrs by agar disc-diffusion method. Format: functional. As to conditions: IFO 3007, 24 h, read-out: DIZ. In general terms: A growth-free zone around the sample is the usual read-out of agar diffusion tests.
Test [12] relates to Escherichia coli. Briefly: Antimicrobial activity against Escherichia coli IFO 3301 at 200 ug/disc measured after 24 hrs by agar disc-diffusion method. Format: functional. The following applies: IFO 3301, 24 h, read-out: DIZ.
Test [13] has as its system Pseudomonas aeruginosa. The test can be described thus: Antimicrobial activity against Pseudomonas aeruginosa IFO 3448 at 200 ug/disc measured after 24 hrs by agar disc-diffusion method. Format: functional. As to conditions: IFO 3448, 24 h, read-out: DIZ.
The subject of the next test is Candida albicans. The test can be described thus: Antimicrobial activity against Candida albicans IFO 0583 at 200 ug/disc measured after 48 hrs by agar disc-diffusion method. The class given is functional. The following applies: IFO 0583, 48 h, read-out: DIZ.
The subject of test [14] is Staphylococcus aureus. Briefly: Antimicrobial activity against Staphylococcus aureus IFO 3060 measured after 24 hrs by microdilution method. The following applies: IFO 3060, 24 h. Format: functional. Background: In broth dilution the organism is exposed to a series of concentrations in liquid medium.
The test system of test [15] is Bacillus subtilis. The test can be described thus: Antimicrobial activity against Bacillus subtilis IFO 3007 measured after 24 hrs by microdilution method. The following applies: IFO 3007, 24 h. The class given is functional.
Test [16] deals with Pseudomonas aeruginosa. The test can be described thus: Antimicrobial activity against Pseudomonas aeruginosa IFO 3448 measured after 24 hrs by microdilution method. Format: functional. As to conditions: IFO 3448, 24 h.
The subject of test [17] is Escherichia coli. The test can be described thus: microbe, parasite or virus in culture. As to conditions: IFO 3301, 24 h.

≈ marks a conversion by molar mass, not a printed value. Where only a bound is given, the exact number is not on record here.

Regarding `COc1ccc(CSc2nc3ccc(Cl)cc3c(=O)n2Cc2ccccc2)cc1`, on Dihydrofolate reductase, half-maximal inhibition (IC50) required 1.1 µM.

For the molecule `COc1ccc(CSc2nc3ccc(C)cc3c(=O)n2-c2ccccc2OC)cc1`, at Dihydrofolate reductase, 0.9 µM corresponded to half-maximal inhibition (IC50).

`COc1cc(CSc2nc3ccc(Cl)cc3c(=O)n2-c2ccc(C)cc2)cc(OC)c1OC`: the IC50 (usually the concentration that gives 50% inhibition) at Dihydrofolate reductase was found to be 3 µM.

Regarding `O=c1[nH]cc(F)c(=O)[nH]1` [FLUOROURACIL], the TGI in [1], in [2], in test [3], in test [4], in [5] and in test [6] was above 100 µM in each case. The TGI in [7], in test [8] and in [9] was above 100 µM in each case. The CC50 in test [2] (read-out: LC50 (the source's name)) was above 100 µM. In addition, the GI50 (as a rule, the concentration giving 50% growth inhibition) in test [3] was above 100 µM; in [4], 8.4 µM; in test [5], 70.6 µM; in test [6], 61.4 µM; in test [7] it was 45.6 µM; in test [8], 22.7 µM. Further, in test [9], halving of growth (GI50) required 76.4 µM.

Molecule `COc1ccc(CSc2nc3ccc(C)cc3c(=O)n2-c2ccc(OC)cc2OC)cc1` registered an IC50 on Dihydrofolate reductase of 0.7 µM.

With `COc1ccc(CSc2nc3ccc(Cl)cc3c(=O)n2-c2ccc(OC)cc2)cc1`, on Dihydrofolate reductase, the IC50 is 0.1 µM.

`COc1ccc(CSc2nc3ccc(Cl)cc3c(=O)n2-c2ccc(Cl)cc2)cc1`: at Dihydrofolate reductase, the IC50 was found to be 3 µM.

The molecule `COc1cc2nc(SCc3cc(OC)c(OC)c(OC)c3)n(-c3ccccc3)c(=O)c2cc1OC` returned an IC50 at Dihydrofolate reductase of 0.9 µM. For the same molecule, the zone of inhibition at 200 µg/disc is 15 mm in the test with Staphylococcus aureus [10]; 19 mm in the test with Bacillus subtilis [11]; 18 mm in the test on Escherichia coli [12]; 16 mm in the test with Pseudomonas aeruginosa [13]; 8 mm with Candida albicans. The MIC against Staphylococcus aureus [14], with Bacillus subtilis [15], with Pseudomonas aeruginosa [16] and in the test with Escherichia coli [17] was 8 µg/mL (≈ 16.2 µM) each time.

Take `COc1ccc(CSc2nc3cc(OC)c(OC)cc3c(=O)n2Cc2ccccc2)cc1`: at Dihydrofolate reductase, the IC50 came to 0.8 µM.

At Dihydrofolate reductase, `COc1ccc(CSc2nc3ccc(C)cc3c(=O)n2-c2ccc(C)cc2)cc1` came in with an IC50 of 1 µM.

The molecule `COc1ccc(CSc2nc3ccc(C)cc3c(=O)n2-c2ccc(Cl)cc2)cc1` yielded an IC50 against Dihydrofolate reductase of 0.1 µM.

Molecule `COc1ccc(CSc2nc3ccc(Cl)cc3c(=O)n2-c2ccc(C)cc2)cc1` gave an IC50 at Dihydrofolate reductase of 4 µM.

On Dihydrofolate reductase, `COc1ccc(CSc2nc3cc(OC)c(OC)cc3c(=O)n2-c2ccc(OC)cc2)cc1` gave an IC50 of 0.8 µM.

Take `COc1ccc(-n2c(SCc3cc(OC)c(OC)c(OC)c3)nc3cc(OC)c(OC)cc3c2=O)c(OC)c1`: the IC50 against Dihydrofolate reductase came out at 3 µM.

For `COc1cc(CSc2nc3ccc(C)cc3c(=O)n2-c2ccc(C)cc2)cc(OC)c1OC`, on Dihydrofolate reductase, the IC50 stood at 1.5 µM.

At Dihydrofolate reductase, `COc1ccc(-n2c(SCc3cc(OC)c(OC)c(OC)c3)nc3ccc(Cl)cc3c2=O)c(OC)c1` had an IC50 of 4 µM.

On to `COc1ccc(CSc2nc3ccc(Cl)cc3c(=O)n2-c2ccc(OC)cc2OC)cc1`, for which it took 1 µM to reach half-maximal inhibition against Dihydrofolate reductase (IC50). The zone of inhibition at 200 µg/disc amounted to 15 mm in the test on Staphylococcus aureus [10]; 18 mm in the test on Bacillus subtilis [11]; 8 mm with Escherichia coli [12]; 8 mm with Pseudomonas aeruginosa [13]; 8 mm with Candida albicans. For the same molecule, the results for the MIC against Staphylococcus aureus [14] and with Bacillus subtilis [15] were 8 µg/mL (≈ 17.1 µM) and 4 µg/mL (≈ 8.53 µM), respectively.
